The text below walks through data of paper PMC3162150 (Cancer Chemotherapy and Pharmacology, 2011).

The term Tmax denotes the time from dosing to the highest level. What is called half-life is how long it takes for the measured level to halve. The low end stands for rapid decline, the high end for slow decline. By AUC(0-inf) is commonly meant total exposure, with the tail of the curve extrapolated. A lower AUC(0-inf) goes with less exposure. As usually defined, the Cmax is the peak of the concentration-time curve. A word on the CL/F: it is the apparent clearance, not corrected for the fraction that reaches the circulation.

“And” between values parts separate entries of the source, which are not always exact repeats. Identical values can stand only once. Like-named read-outs stand apart in the source and are kept apart here.

The format of series [1] is in vivo, human. The following applies: for AUC0–∞ ratio (90% CI), panobinostat + ketoconazole / panobinostat alone / C max ratio (90% CI), panobinostat + ketoconazole / panobinostat alone: geometric mean ratio; for CL/F: geometric mean.
Series [2] is described as follows: Adverse events and laboratory safety assessment. It counts as in vivo, human.
Series [3] is classed as in vivo, human. Summed up:
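Patients took 20 mg of the oral test compound each Monday, Wednesday and Friday from day 15 (extension phase) until disease progression or withdrawal. Before that, in cycle 1, they had single 20 mg doses on day 1 and day 8; the day 8 dose followed a CYP3A inhibitor given at 400 mg once daily on days 5–9. Laboratory assessments were done weekly during the extension.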

In a further series the test system is CYP3A. Description: Estimate of fraction of panobinostat cleared by CYP3A from AUC ratio. The series is classed as in vivo, human.
Series [4] relates to human cytochrome P450 CYP3A4. The following applies: in vitro; minor involvement of CYP2D6 and CYP2C19; no reference given; cited from earlier work.
For series [5] the following is noted: cited from earlier work.
The conditions of series [6]: cited from earlier work. This is another data set of the same source.
The nature of series [7]: 12-lead ECG monitoring during the core phase.
Where [8] appears, read: 20 mg panobinostat, ketoconazole 400 mg.
The mark [9] stands for this setting: 20 mg panobinostat, ketoconazole 400 mg, listed as panobinostat.
Where [10] appears, read: extension phase, panobinostat 20 mg MWF, 13 patients.
Where [11] appears, read: ref personal communication Margaret M Woo, Novartis.
The mark [12] stands for this setting: period 1 (panobinostat only), N = 14.
Where [13] appears, read: period 3 (concomitant panobinostat and ketoconazole), N = 14.
Setting [14] is: period 2 (ketoconazole only), N = 14.

For the compound `Cc1[nH]c2ccccc2c1CCNCc1ccc(/C=C/C(=O)NO)cc1` [Panobinostat], in series [1] (setting [8]), the “change in T max or half-life in the presence of ketoconazole” value is given as “No substantial change”; the “AUC0–∞ ratio (90% CI), panobinostat + ketoconazole / panobinostat alone” value is 1.8 (1.5–2.2); the “C max ratio (90% CI), panobinostat + ketoconazole / panobinostat alone” value is recorded as 1.6 (1.2–2.2). Besides, in series [1] (after 20 mg dose on day 1, LLOQ 0.5 ng/ml), the “residual panobinostat in plasma prior to the day 8 dose” value is reported as “No residual panobinostat was detectable”. In addition, in series [1] (setting [9]), the “AUC0–∞ ratio (90% CI), panobinostat + ketoconazole / panobinostat alone” value was found to be 1.8 and the “C max ratio (90% CI), panobinostat + ketoconazole / panobinostat alone” value came out at 1.6. In addition, in series [1] (human, plasma, oral, 20 mg), the time of peak concentration (Tmax) turned out to be 1 h and the half-life was 14 h. In series [1] (human, plasma, po, 20 mg), this compound showed an AUC(0-inf) of 133 ng·h/mL and a Cmax of 18.5 ng/mL. Further, the “T max difference, panobinostat + ketoconazole vs panobinostat alone” value in series [1] (median (minimum and maximum difference)) is given as 0.0 (−2.5 to 3.0) h. Moreover, the apparent clearance CL/F in series [1] (panobinostat 20 mg + ketoconazole 400 mg) was 90.6 L/h. Moreover, the CL/F in series [1] (panobinostat 20 mg alone) was 150.3 L/h. In series [2] (core phase), the “adverse events categorized as grade 1” value is given as 42.9 % of all events and the “adverse events categorized as grade 2” value is 35.7 % of all events. Also, in series [2] (core phase, N = 14), the “anorexia, regardless of relationship to study drug” value is on record as 4 patients; the “diarrhea, regardless of relationship to study drug” value is on record as 5 patients; the “fatigue, regardless of relationship to study drug” value came to 2 patients; the “hypophosphatemia, regardless of relationship to study drug” value amounted to 3 patients. In series [2] (core phase, N = 14), the “myalgia, regardless of relationship to study drug” value is 3 patients; the “nausea, regardless of relationship to study drug” value amounted to 3 patients; the “vomiting, regardless of relationship to study drug” value is 4 patients. Moreover, the “asymptomatic hypophosphatemia of grade ≥ 2” value in series [2] (during the trial, nine out of fourteen patients) is 64%. In series [2] (setting [10]), the “anorexia, regardless of relationship to study drug” value is 7 patients; the “diarrhea, regardless of relationship to study drug” value is recorded as 8 patients; the “fatigue, regardless of relationship to study drug” value was determined as 7 patients; the “hypophosphatemia, regardless of relationship to study drug” value stood at 9 patients. Besides, the “vomiting, regardless of relationship to study drug” value in series [2] (setting [10]) was 8 patients. Also, the “nausea, regardless of relationship to study drug” value in series [2] (extension phase, single-agent panobinostat 20 mg oral MWF, 13 patients) worked out at 10 patients. The same compound gave a neutropenia in series [2] (panobinostat administered for a prolonged period (extension phase)) of 2 patients. For the same compound, in series [3] (Subj nr 00005, day 54, extension phase), the “Fractional excretion of phosphate” value is 5.3 (day 54) %. In addition, the “Fractional excretion of phosphate” value in series [3] (Subj nr 00005, day 61, extension phase) is reported as 3.2 (day 61) %. Besides, the “Fractional excretion of phosphate” value in series [3] (Subj nr 00007, day 70, extension phase) was 19.4 (day 70) %. For the same compound, the “Fractional excretion of phosphate” value in series [3] (Subj nr 00007, day 77, extension phase) is reported as 19.0 (day 77) %. Also, the “Fractional excretion of phosphate” value in series [3] (Subj nr 00010, day 36, extension phase) was 2.7 (day 36) %. In series [3] (Subj nr 00010, day 43, extension phase), the “Fractional excretion of phosphate” value was 8.9 (day 43) %. Further, in the series on CYP3A (from fmCYP3A estimate), the “contribution of CYP pathways to the overall metabolism” value is on record as less than 50%. For the same compound, the “fmCYP3A (fraction of panobinostat cleared by CYP3A)” value in the series with CYP3A (in vivo) is 0.4. Besides, the “share of oxidative metabolism mediated by CYP3A4” value in series [4] is on record as 70–98%. For the same compound, in series [5] (patients with Hodgkin's lymphoma, dose escalation, of 13 patients), the dose-limiting thrombocytopenia entry is on record as “four”. The “grade 3/4 thrombocytopenia” value in series [5] (patients with Hodgkin's lymphoma, dose escalation) was 10 out of 13. In series [6] (setting [11]), the “inter-individual variability in pharmacokinetics” value was 60% and the “intra-individual variability in pharmacokinetics” value is reported as 30%. For the same compound, in series [6] (two dose-escalation trials, dose between 20 and <60 mg), the “dose dependence of C max and AUC” value is “increase linearly with the dose”. For the same compound, the “mean QTc increase at any moment compared with baseline” value in series [7] (core phase (15 days; panobinostat 20 mg days 1 and 8, ketoconazole days 5–9)) is given as “below 5%”. In series [7] (core phase, all three periods), the “increases in QTc ≥ 60 ms compared with baseline” value is given as “No increases”. In series [7] (setting [12]), the Ectopic activity was 2 (14%) patients (%), the “New QTcB >450 ms” value is on record as 3 (21%) patients (%), the “QTcB increase >60 ms” value is recorded as 0 patients (%) and the ST segment depression was 0 patients (%). Also, in series [7] (setting [12]), the Sinus bradycardia is 0 patients (%), the Sinus tachycardia is on record as 0 patients (%), the T wave changes is reported as 2 (14%) patients (%) and the “patients with other transient ECG abnormalities” value was found to be 21%. In series [7] (setting [13]), the Ectopic activity is on record as 2 (14%) patients (%), the “New QTcB >450 ms” value is recorded as 2 (14%) patients (%), the “QTcB increase >60 ms” value is reported as 0 patients (%) and the ST segment depression was 2 (14%) patients (%). Also, in series [7] (setting [13]), the Sinus bradycardia is recorded as 0 patients (%), the Sinus tachycardia is 2 (14%) patients (%), the T wave changes is 2 (14%) patients (%) and the “patients with other transient ECG abnormalities” value is listed as 43%.
`CC(=O)N1CCN(c2ccc(OCC3COC(Cn4ccnc4)(c4ccc(Cl)cc4Cl)O3)cc2)CC1` (stereo not drawn) [ketoconazole, reference compound]: in series [7] (setting [14]), the Ectopic activity was 1 (7%) patients (%), the “New QTcB >450 ms” value is reported as 2 (14%) patients (%), the Sinus tachycardia is 0 patients (%) and the T wave changes is 1 (7%) patients (%). The “patients with other transient ECG abnormalities” value in series [7] (setting [14]) was found to be 21%. In addition, in series [7] (period 2 (ketoconazole only, day 5 until day 8), N = 14), the “QTcB increase >30 ms” value was 3 patients (%) and 3 (21%) patients (%).
Turning to `O=C(CCCCCCC(=O)Nc1ccccc1)NO` [vorinostat, reference compound], in series [5] (review of toxicities of HDAC inhibitors), the “asymptomatic hypophosphatemia reported with single agent” value is reported as 5%.
